The nature of data set [1]: Apparent permeability in pH 7.4 ammonium acetate buffer incubated for 5 hrs by PAMPA. The class given is ADME. A digest of the protocol:
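Passive permeability by PAMPA, reported as Papp in 10–6 cm s–1. Values under the limit of quantification were flagged as BLQ. Compound recovery in the assay was also determined.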

The target of data set [2] is Albumin (Homo sapiens, UniProt P02768). The data set can be described thus: Binding affinity to HSA assessed as free fraction by HPLC analysis. It is filed as ADME. Particulars: isolated protein.
Albumin, sequence (P02768 whole entry): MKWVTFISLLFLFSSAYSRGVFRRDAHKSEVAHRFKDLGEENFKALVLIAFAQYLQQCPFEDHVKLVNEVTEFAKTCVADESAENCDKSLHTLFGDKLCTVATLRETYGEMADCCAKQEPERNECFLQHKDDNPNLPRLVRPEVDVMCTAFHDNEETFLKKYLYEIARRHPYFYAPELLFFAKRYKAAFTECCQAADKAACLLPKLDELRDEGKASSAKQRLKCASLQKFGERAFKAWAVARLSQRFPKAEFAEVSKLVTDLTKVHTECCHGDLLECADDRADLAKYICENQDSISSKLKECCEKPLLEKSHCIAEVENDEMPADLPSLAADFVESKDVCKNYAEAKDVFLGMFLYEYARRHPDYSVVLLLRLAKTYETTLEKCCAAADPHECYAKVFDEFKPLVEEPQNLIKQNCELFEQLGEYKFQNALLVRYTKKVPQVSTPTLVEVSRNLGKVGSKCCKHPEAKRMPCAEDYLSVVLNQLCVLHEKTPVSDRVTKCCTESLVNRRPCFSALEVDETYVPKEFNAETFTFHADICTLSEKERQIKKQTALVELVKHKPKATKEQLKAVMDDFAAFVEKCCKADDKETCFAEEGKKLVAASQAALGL
A short description of data set [3]: Chromatographic hydrophobicity index, log D of the compound at pH 7.4 by HPLC analysis. The class given is physicochemical. Conditions: buffer.
A short description of data set [4]: Apparent permeability from apical to basolateral side in human Caco2 cells at 10 uM incubated for 120 mins. The class given is ADME, cell-based. Particulars: Caco-2. The gist of the method: (§1)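 Polarized Caco-2 cell monolayer, permeability measured in both directions (apical to basolateral and basolateral to apical), reported as Papp in 10–6 cm s–1. Efflux ratio taken as the ratio of the directional permeabilities. Compound recovery also determined.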
(In general: Passage across Caco-2 layers is used to estimate intestinal permeability.)

Data set [5] can be described thus: Apparent permeability from basolateral to apical side in human Caco2 cells at 10 uM incubated for 120 mins. The class given is ADME, cell-based. Conditions: Caco-2. A digest of the protocol:
as §1

Data set [6] in a line: Efflux ratio of apparent permeability across basolateral to apical membrane over apical to basolateral membrane in human Caco2 cells at 10 uM incubated for 120 mins. The class given is ADME, cell-based. Conditions: Caco-2. The gist of the method: as §1
For data set [7], the target named is T1, von Hippel-Lindau disease tumor suppressor/Androgen receptor (Homo sapiens, UniProt P10275+P40337). Nature of the data set: Protac activity at VHL/androgen receptor in human LNCaP cells assessed as induction of androgen receptor protein degradation at 1 uM incubated for 6 hrs by Western blot analysis relative to control. It is filed as cell-based.
Target sequence in this assay (P10275 whole entry, looked up): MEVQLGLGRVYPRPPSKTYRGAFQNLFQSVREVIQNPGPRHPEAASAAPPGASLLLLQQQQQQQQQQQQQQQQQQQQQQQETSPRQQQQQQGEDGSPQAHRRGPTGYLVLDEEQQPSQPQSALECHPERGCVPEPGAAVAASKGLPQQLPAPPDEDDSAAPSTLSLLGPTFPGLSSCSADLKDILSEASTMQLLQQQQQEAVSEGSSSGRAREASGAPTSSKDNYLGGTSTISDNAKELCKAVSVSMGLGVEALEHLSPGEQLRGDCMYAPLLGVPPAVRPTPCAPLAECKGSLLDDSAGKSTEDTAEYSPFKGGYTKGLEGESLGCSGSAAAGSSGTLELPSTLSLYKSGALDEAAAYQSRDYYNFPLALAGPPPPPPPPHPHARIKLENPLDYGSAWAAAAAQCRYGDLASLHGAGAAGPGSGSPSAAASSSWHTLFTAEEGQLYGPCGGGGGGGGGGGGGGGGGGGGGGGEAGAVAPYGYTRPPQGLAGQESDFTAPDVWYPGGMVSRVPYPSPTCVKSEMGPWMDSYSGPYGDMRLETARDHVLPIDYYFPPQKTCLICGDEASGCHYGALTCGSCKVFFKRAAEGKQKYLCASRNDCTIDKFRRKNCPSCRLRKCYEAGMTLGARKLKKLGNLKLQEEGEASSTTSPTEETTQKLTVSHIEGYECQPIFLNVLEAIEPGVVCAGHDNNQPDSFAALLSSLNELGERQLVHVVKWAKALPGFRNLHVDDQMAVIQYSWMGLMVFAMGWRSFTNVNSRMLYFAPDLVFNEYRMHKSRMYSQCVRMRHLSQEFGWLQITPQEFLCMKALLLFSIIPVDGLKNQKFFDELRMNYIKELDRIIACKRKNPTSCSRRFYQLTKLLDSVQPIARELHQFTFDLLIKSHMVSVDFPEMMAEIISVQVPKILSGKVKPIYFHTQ
Target sequence in this assay (P40337 whole entry, looked up): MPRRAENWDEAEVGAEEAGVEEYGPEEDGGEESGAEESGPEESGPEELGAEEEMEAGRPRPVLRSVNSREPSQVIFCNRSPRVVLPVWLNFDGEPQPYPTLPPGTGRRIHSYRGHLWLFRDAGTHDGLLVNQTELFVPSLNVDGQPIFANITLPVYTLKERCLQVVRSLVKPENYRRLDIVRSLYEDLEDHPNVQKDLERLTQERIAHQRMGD
The target of data set [8] is T1, von Hippel-Lindau disease tumor suppressor/Androgen receptor. Nature of the data set: Protac activity at VHL/androgen receptor in human LNCaP cells assessed as induction of androgen receptor protein degradation incubated for 6 hrs by Western blot analysis. It is filed as cell-based. The gist of the method: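 Androgen-dependent LNCaP prostate adenocarcinoma cells treated across a concentration range, then AR protein levels normalized and plotted against concentration. DCMAX is the percentage of AR cleared; DC50 is the concentration giving half of DCMAX. At least 5 independent experiments, each in triplicate. Significance by ANOVA with Dunnett's test.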

The target is the same in data set [9]. Nature of the data set: Protac activity at VHL/androgen receptor in human LNCaP cells assessed as induction of androgen receptor protein degradation incubated for 6 hrs by Western blot analysis relative to control. It is filed as cell-based. The gist of the method: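 LNCaP cells (androgen-dependent human prostate adenocarcinoma) were exposed to a concentration series of PROTAC. AR protein levels were normalized and plotted against PROTAC concentration. DCMAX is the percentage of AR cleared, and DC50 is the concentration clearing half of DCMAX. Data come from at least 5 independent experiments run in triplicate, with ANOVA (Dunnett's) for significance.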
Target sequence in this assay (P10275 whole entry, looked up): as the sequence (P10275 whole entry, looked up) above
Target sequence in this assay (P40337 whole entry, looked up): as the sequence (P40337 whole entry, looked up) above
(In general: Immunoblotting shows a protein as a band on a membrane.)

The source made the active and inactive calls. No cut-off for these calls is given here.

As a reminder, the Papp is the rate of passage across a membrane or cell layer, normalised by area and donor concentration. For `Cc1ncsc1-c1ccc(CNC(=O)[C@@H]2C[C@@H](O)CN2C(=O)[C@@H](NC(=O)COCCCCCOc2ccc(C(=O)N[C@H]3C(C)(C)[C@H](Oc4ccc(C#N)c(C(F)(F)F)c4)C3(C)C)cc2)C(C)(C)C)cc1`, the Papp at 5 h in [1] was less than 10 nm/s. For the same molecule, the Activity in data set [2] was 7%. The molecule further came in with a CHI in [3] of 6.7.

With `CN1C(=O)N(c2ccc(C#N)c(C(F)(F)F)c2)C(=O)C1(C)c1ccc(O)cc1` (stereo not drawn), the Papp at 5 h in data set [1] came to 83 nm/s. Further, in [2], the Activity is recorded as more than 5%. In data set [3], this molecule returned a CHI of 4.4.

As for `Cc1ncsc1-c1ccc(CNC(=O)[C@@H]2C[C@@H](O)CN2C(=O)[C@@H](NC(=O)COCCCOc2ccc(-c3ccc(N4C(=S)N(c5ccc(C#N)c(C(F)(F)F)c5)C(=O)C4(C)C)cc3)cc2)C(C)(C)C)cc1`, the Papp at 5 h in [1] was less than 10 nm/s. For the same molecule, the Activity in [2] is 7%. This molecule registered a CHI in data set [3] of 6.2.

Regarding `CN1C(=O)N(c2ccc(C#N)c(C(F)(F)F)c2)C(=O)C1(C)c1ccc(OCCOCCOCCOCCOc2cccc3c2CN([C@H]2CCC(=O)NC2=O)C3=O)cc1` (stereo partly drawn), the Papp at 5 h in data set [1] came out at 3 nm/s.

In general, Papp A→B refers to how fast a substance crosses the layer from the apical side. As a reminder, the Papp B→A is the apparent permeability from the basolateral to the apical side of a cell layer. As usually defined, the efflux ratio is a quotient of directional permeabilities that is used to spot active efflux. Turning to `Cc1ncsc1-c1ccc(CNC(=O)[C@@H]2C[C@@H](O)CN2C(=O)[C@@H](NC(=O)COCCCOCC(F)(F)C(F)(F)COc2ccc(N3C(=S)N(c4ccc(C#N)c(C(F)(F)F)c4)C(=O)C3(C)C)cc2)C(C)(C)C)cc1`, the Papp at 5 h in data set [1] was less than 10 nm/s. Moreover, the Activity in data set [2] was found to be 7%. This molecule also showed a CHI in data set [3] of 6.1. In addition, the Papp A→B at 2 h, 10 µM in data set [4] was determined as 3.3 nm/s. Also, the Papp B→A at 2 h, 10 µM in [5] was 3.3 nm/s. The efflux ratio at 2 h, 10 µM in data set [6] was more than 3.

Consider `CC(O)(COc1ccc(OCCOCCOCCOCCOc2cccc3c2CN([C@H]2CCC(=O)NC2=O)C3=O)cc1)C(=O)Nc1ccc(C#N)c(C(F)(F)F)c1` (stereo partly drawn), for which, in [1], the Papp at 5 h was 4 nm/s.

Take `N#Cc1ccc(N2CCC[C@@H]2C(O)COCCOCCOCCOCCOC23CC4CC(CC(C4)C2)C3)cc1C(F)(F)F` (stereo partly drawn): the Papp at 5 h in data set [1] turned out to be 23 nm/s.

`Cc1ncsc1-c1ccc(CNC(=O)[C@@H]2C[C@@H](O)CN2C(=O)[C@@H](NC(=O)COCC(F)(F)C(F)(F)C(F)(F)COCCCOc2ccc(N3C(=S)N(c4ccc(C#N)c(C(F)(F)F)c4)C(=O)C3(C)C)cc2)C(C)(C)C)cc1`: the Papp at 5 h in data set [1] is less than 10 nm/s. Further, the Activity in data set [2] was determined as 7%. In data set [3], this molecule had a CHI of 6.3. In data set [4], the Papp A→B at 2 h, 10 µM was determined as 2.6 nm/s. For the same molecule, the Papp B→A at 2 h, 10 µM in data set [5] is less than 7.9 nm/s. In addition, the efflux ratio at 2 h, 10 µM in data set [6] was less than 3.

`Cc1ncsc1-c1ccc(CNC(=O)[C@@H]2C[C@@H](O)CN2C(=O)[C@@H](NC(=O)COCC(F)(F)COc2ccc(-c3ccc(N4C(=S)N(c5ccc(C#N)c(C(F)(F)F)c5)C(=O)C4(C)C)cc3)cc2)C(C)(C)C)cc1`: in [1], the Papp at 5 h is less than 10 nm/s. In addition, the Activity in data set [2] was 6%. In data set [3], this molecule displayed a CHI of 6.1.

For `CC(O)(COc1ccc(OCCOCCOCCOCCOc2cccc3c2C(=O)N(C2CCC(=O)NC2=O)C3=O)cc1)C(=O)Nc1ccc(C#N)c(C(F)(F)F)c1` (stereo not drawn), the Papp at 5 h in [1] stood at 3 nm/s.

Regarding `N#Cc1ccc(N2CCC[C@@H]2C(O)CO)cc1C(F)(F)F` (stereo partly drawn), in data set [1], the Papp at 5 h worked out at 133 nm/s. In addition, in [2], the Activity is on record as more than 5%.

Consider `Cc1ncsc1-c1ccc(CNC(=O)[C@@H]2C[C@@H](O)CN2C(=O)[C@@H](NC(=O)CCOCCOCCOc2ccc(C(=O)N[C@H]3C(C)(C)[C@H](Oc4ccc(C#N)c(C(F)(F)F)c4)C3(C)C)cc2)C(C)(C)C)cc1`, for which the Papp at 5 h in data set [1] was less than 10 nm/s. In [2], the Activity is on record as 8%. Also, the CHI in data set [3] was found to be 5.8.

As to `OC12CC3CC(CC(C3)C1)C2`, the Activity in data set [2] is more than 5%; in [7], 18%. The CHI in data set [3] turned out to be 7.9.

Regarding `Cc1ncsc1-c1ccc(CNC(=O)[C@@H]2C[C@@H](O)CN2C(=O)[C@@H](NC(=O)CCOCCOCCOCCOc2ccc(N3C(=S)N(c4ccc(C#N)c(C(F)(F)F)c4)C(=O)C3(C)C)cc2)C(C)(C)C)cc1`, in data set [1], the Papp at 5 h is less than 10 nm/s. In addition, in data set [2], the Activity was determined as 11%. The molecule further had a CHI in data set [3] of 5.1. For the same molecule, the apical-to-basolateral permeability (Papp A→B) at 2 h, 10 µM in [4] is less than 6.9 nm/s. Also, the Papp B→A at 2 h, 10 µM in [5] is 26 nm/s. The efflux ratio at 2 h, 10 µM in data set [6] was more than 12.

Turning to `O=C1CCC(N2C(=O)c3cccc(O)c3C2=O)C(=O)N1` (stereo not drawn), the Papp at 5 h in data set [1] amounted to 20 nm/s. The values for the Activity in data set [2] and in [7] were more than 5% and 23%, respectively. Moreover, the CHI in [3] was 0.4.

`CC1(C)C(=O)N(c2ccc(C#N)c(C(F)(F)F)c2)C(=S)N1c1ccc(O)cc1`: in data set [1], the Papp at 5 h was determined as 46 nm/s. For the same molecule, the Activity in data set [2] is listed as more than 5%. The molecule also came in with a CHI in [3] of 5.

As to `O=C1CC[C@H](N2Cc3c(O)cccc3C2=O)C(=O)N1`, in [2], the Activity was more than 5%. In data set [3], this molecule yielded a CHI of 0.2.

`CC1(C)C(=O)N(c2ccc(C#N)c(C(F)(F)F)c2)C(=S)N1c1ccc(OCCOCCOCCOCCOc2cccc3c2C(=O)N(C2CCC(=O)NC2=O)C3=O)cc1` (stereo not drawn): in [1], the Papp at 5 h was less than 10 nm/s. The Papp A→B at 2 h, 10 µM in [4] came to 17 nm/s. Further, in data set [5], the Papp B→A at 2 h, 10 µM was determined as 141 nm/s. Also, the efflux ratio at 2 h, 10 µM in data set [6] was determined as 8.4. The outcome in data set [8] was inactive.

Regarding `Cc1ncsc1-c1ccc(CNC(=O)[C@@H]2C[C@@H](O)CN2C(=O)[C@@H](NC(=O)COCCCOCCCCCOc2ccc(N3C(=S)N(c4ccc(C#N)c(C(F)(F)F)c4)C(=O)C3(C)C)cc2)C(C)(C)C)cc1`, in [1], the apparent permeability (Papp) at 5 h was less than 10 nm/s. Also, the Activity in [2] is 9%. In data set [3], this molecule gave a CHI of 6.3. In addition, the Papp A→B at 2 h, 10 µM in [4] amounted to 3.5 nm/s. The Papp B→A at 2 h, 10 µM in data set [5] is 2.4 nm/s. The efflux ratio at 2 h, 10 µM in data set [6] was found to be 0.7.

Consider `CC(O)(COc1ccc(O)cc1)C(=O)Nc1ccc(C#N)c(C(F)(F)F)c1` (stereo not drawn), for which the Papp at 5 h in data set [1] stood at 14 nm/s. In addition, the Activity is more than 5% in [2] and 23% in data set [7]. This molecule had a CHI in data set [3] of 4.

As for `CC1(C)C(=O)N(c2ccc(C#N)c(C(F)(F)F)c2)C(=S)N1c1ccc(OCCOCCOCCOCCOC23CC4CC(CC(C4)C2)C3)cc1`, in data set [1], the apparent permeability coefficient (Papp) at 5 h was less than 10 nm/s. Also, the Papp A→B at 2 h, 10 µM in data set [4] amounted to 1.5 nm/s. In addition, the Papp B→A at 2 h, 10 µM in data set [5] turned out to be 2.2 nm/s. For the same molecule, the efflux ratio at 2 h, 10 µM in data set [6] amounted to 1.5.

With `Cc1ncsc1-c1ccc(CNC(=O)[C@@H]2C[C@@H](O)CN2C(=O)[C@@H](NC(=O)COCCCOCCCCOc2ccc(N3C(=S)N(c4ccc(C#N)c(C(F)(F)F)c4)C(=O)C3(C)C)cc2)C(C)(C)C)cc1`, the Papp at 5 h in [1] is less than 10 nm/s. Also, in [2], the Activity is given as 10%. In data set [3], this molecule had a CHI of 6. Besides, in data set [4], the Papp A→B at 2 h, 10 µM is less than 270 nm/s. Besides, in data set [5], the Papp B→A at 2 h, 10 µM is 14 nm/s. Also, the efflux ratio at 2 h, 10 µM in [6] was more than 0.5.

Broadly, the DC50 is the midpoint of the concentration-degradation curve. Turning to `CC1(C)C(=O)N(c2ccc(C#N)c(C(F)(F)F)c2)C(=S)N1c1ccc(OCCOCCOCCOCCOc2cccc3c2CN([C@H]2CCC(=O)NC2=O)C3=O)cc1`, the %max in [9] was determined as 33%. Moreover, in [8], the DC50 came out at 0.01 µM.

The values are drawn from ChEMBL document CHEMBL4619811, “Systematic Investigation of the Permeability of Androgen Receptor PROTACs” (ACS Med Chem Lett, 2020).
